One series relates to Vero. Kind of series: Cytotoxicity against African green monkey Vero cells measured after 72 hrs by MTT assay. The format is cell-based. The conditions noted are these: Chlorocebus sabaeus. Summed up: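 Log-phase Vero cells (0.8 × 10^4/well) in RPMI-1640 + 10% heat-inactivated FBS at 37 °C, 5% CO2 were exposed 72 h to serial dilutions (10.0–200.0 µM; stocks in DMSO). MTT was then added for 4 h and absorbance read. Quadruplicates, three experiments; IC50 by nonlinear regression.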

Series [1] has as its system Trypanosoma cruzi. Put plainly: Antitrypanosomal activity against Trypanosoma cruzi MHOM/Pe/2011/Arequipa;DTU 5 bloodstream trypomastigotes infected in BALB/c mouse assessed as reduction in serum Ig-G level in chronic phase at 20 mg/kg/day, po administered for 5 consecutive days starting from day 70 post infection followed by cyclophosphamide induced immunosuppression on day 80 post infection and measured at day 100 post infection by ELISA. The format is functional, organism-based. In a few lines:
(§1)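 Sera came from infected BALB/c mice (three per group) dosed orally at 20 mg/kg/day for 5 days. Sampling points: 2 days after treatment, the day before immunosuppression (acute only) and necropsy day. Anti-T. cruzi IgG was measured by indirect ELISA using parasite Fe-SOD as antigen, read as OD at 492 nm.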
For orientation: In an ELISA, binding on a coated surface is turned into a signal by an enzyme label.

Series [2] is described as follows: Toxicity in BALB/c mouse infected with Trypanosoma cruzi MHOM/Pe/2011/Arequipa;DTU 5 bloodstream trypomastigote assessed as decrease in serum lactate dehydrogenase level in acute phase at 20 mg/kg/day,po administered for 5 consecutive days starting from day 8 post infection and measured at day 14 post infection by biochemical analysis relative to control. The format is organism-based. The note with it: in vivo. Set-up: scale not given: the % may be the effect or the level left. In a few lines: (§2)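 Female BALB/c mice (10–12 weeks, 14–20 g; groups of three) were infected i.p. with 5 × 10^5 Arequipa bloodstream trypomastigotes. Dosing was oral at 20 mg/kg/day for 5 days, from day 8 pi (acute) or day 70 pi (chronic), as a 2 mg/ml suspension in 5% DMSO/0.5% HPMC; controls received vehicle. Cyclophosphamide 200 mg/kg i.p. was given at day 80 pi. Serum was collected 2 days post-treatment and at necropsy by cardiac puncture and compared with infected untreated controls.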

Series [3] has as its system Trypanosoma cruzi. Put plainly: Antitrypanosomal activity against Trypanosoma cruzi MHOM/Pe/2011/Arequipa;DTU 5 amastigote forms measured after 72 hrs by Giemsa staining based assay. The format is functional, organism-based. The note with it: MHOM/Pe/2011/Arequipa;DTU 5, 72 h. Summed up: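 Vero cells (1 × 10^4/well, on coverslips) left to adhere 24 h at 37 °C, 5% CO2, then infected with trypomastigotes at MOI 10:1 for 24 h. Free parasites were removed by three PBS washes. Compounds at 3.1, 6.25, 12.5, 25 and 50 µM were incubated 72 h, and amastigotes were counted after Giemsa staining. Triplicates, two separate experiments; IC50 by nonlinear regression.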

A short description of series [4]: Toxicity in BALB/c mouse infected with Trypanosoma cruzi MHOM/Pe/2011/Arequipa;DTU 5 bloodstream trypomastigote assessed as change in serum alanine aminotransferase level in chronic phase at 20 mg/kg/day, po administered for 5 consecutive days starting from day 70 post infection measured on day 100 post infection relative to control. The format is organism-based. The conditions noted are these: in vivo. In a few lines: as §2

In series [5] the test system is Trypanosoma cruzi. Put plainly: Antitrypanosomal activity against Trypanosoma cruzi MHOM/Pe/2011/Arequipa;DTU 5 bloodstream trypomastigotes infected in BALB/c mouse assessed as parasite-free stomach in acute phase at 20 mg/kg/day, po administered for 5 consecutive days starting from day 8 post infection followed by cyclophosphamide induced immunosuppression on day 80 post infection measured after day 100 post infection by PCR method relative to control. The format is functional. In a few lines:
(§3)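 Female BALB/c mice (10–12 weeks, three per group) were infected i.p. with 5 × 10^5 Arequipa bloodstream trypomastigotes. Dosing was oral, 20 mg/kg/day for 5 days, as a suspension in 5% DMSO/0.5% HPMC. Cyclophosphamide 200 mg/kg i.p. was given at day 80 pi. At necropsy (day 100) tissues were tested by PCR on the splice leader region (primers TC/TC1, 300 bp). Scored as x/3 mice positive.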

Series [6] deals with Trypanosoma cruzi. Put plainly: Antitrypanosomal activity against Trypanosoma cruzi MHOM/Pe/2011/Arequipa;DTU 5 bloodstream trypomastigote infected in BALB/c mouse assessed as parasitemia reactivation in chronic phase at 20 mg/kg/day, po administered for 5 consecutive days starting from day 70 post infection followed by cyclophosphamide induced immunosuppression on day 80 post infection by Neubauer chamber relative to control. The series is classed as functional. In a few lines:
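Female BALB/c mice (three per group) were infected i.p. with 5 × 10^5 Arequipa bloodstream trypomastigotes and treated orally at 20 mg/kg/day for 5 days (vehicle 5% DMSO/0.5% HPMC). Once parasitemia was undetectable (day 80 pi), cyclophosphamide 200 mg/kg was given i.p. Bloodstream parasites were then counted to give % reactivation versus untreated controls.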

Series [7] has as its system Trypanosoma cruzi. Put plainly: Antitrypanosomal activity against Trypanosoma cruzi MHOM/Pe/2011/Arequipa;DTU 5 bloodstream trypomastigote infected in BALB/c mouse assessed as parasite-free bone marrow in acute phase at 20 mg/kg/day, po administered for 5 consecutive days starting from day 8 post infection followed by cyclophosphamide induced immunosuppression on day 80 post infection measured after day 100 post infection by PCR method relative to control. The series is classed as functional. Summed up: as §3

The test system of series [8] is Trypanosoma cruzi. Put plainly: Antitrypanosomal activity against Trypanosoma cruzi MHOM/Pe/2011/Arequipa;DTU 5 bloodstream trypomastigote infected in BALB/c mouse assessed as parasite-free spleen in acute phase at 20 mg/kg/day, po administered for 5 consecutive days starting from day 8 post infection followed by cyclophosphamide induced immunosuppression on day 80 post infection measured after day 100 post infection by PCR method relative to control. The format is functional. Summed up: as §3

Series [9] can be described thus: Selectivity index, ratio of IC50 for African green monkey Vero cells to IC50 for Trypanosoma cruzi IRHOD/CO/2008/SN3;DTU 1. The series is classed as toxicity. The conditions noted are these: read-out: Selectivity Index. In a few lines:
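SI = Vero IC50 / epimastigote IC50. Vero cells were grown in RPMI-1640 with 10% FBS, seeded at 0.8 × 10^4 cells/well, exposed to 10.0–200.0 µM for 72 h, then given MTT for 4 h. Epimastigotes were grown in MTL with 10% FBS at 28 °C, 5 × 10^5/mL, exposed to 6.3–50 µM for 48 h, then resazurin for 24 h (570/600 nm). IC50s came from nonlinear regression.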

The subject of series [10] is Trypanosoma cruzi. Kind of series: Antitrypanosomal activity against Trypanosoma cruzi MHOM/Pe/2011/Arequipa;DTU 5 epimastigote assessed as effect on D-lactate excretion at IC50 after 72 hrs by H NMR method relative to control. The format is functional, organism-based. In a few lines: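 Cells were spun at 800 × g for 10 min and culture supernatants analysed by 1H NMR. Catabolite peaks were expressed as % variation versus untreated parasites.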

The subject of series [11] is Trypanosoma cruzi. Put plainly: Antitrypanosomal activity against Trypanosoma cruzi MHOM/Pe/2011/Arequipa;DTU 5 bloodstream trypomastigote infected in BALB/c mouse assessed as parasite-free spleen in chronic phase at 20 mg/kg/day, po administered for 5 consecutive days starting from day 70 post infection followed by cyclophosphamide induced immunosuppression on day 80 post infection measured after day 100 post infection by PCR method relative to control. The format is functional. In a few lines: as §3

In series [12] the test system is Trypanosoma cruzi. Kind of series: Antitrypanosomal activity against Trypanosoma cruzi MHOM/Pe/2011/Arequipa;DTU 5 bloodstream trypomastigotes infected in BALB/c mouse assessed as reduction in serum Ig-G level in acute phase at 20 mg/kg/day, po administered for 5 consecutive days starting from day 8 post infection followed by cyclophosphamide induced immunosuppression on day 80 post infection and measured at day 100 post infection by ELISA. The format is functional, organism-based. In a few lines: as §1

The source made the active and inactive calls. No cut-off for these calls is given here.

The term IC50 denotes the point on the concentration scale where inhibition reaches its midpoint.

With `O=C(CCN1CCN(c2ccc(Cl)cc2)CC1)c1ccc(O)cc1`, the figures for the IC50 with Vero and in the series with Trypanosoma cruzi [3] were 104 µM and 5.1 µM, respectively. Moreover, the outcome in the series on Trypanosoma cruzi [1], with Trypanosoma cruzi [10] and in the series with Trypanosoma cruzi [12] was Active. Further, the Activity entry in series [2] was “<= 20%”; in [4], > 10%; with Trypanosoma cruzi [5], 50%; in the series with Trypanosoma cruzi [6], 20%; in the series with Trypanosoma cruzi [7], 50%; with Trypanosoma cruzi [8], 50%. Further, the Activity in the series with Trypanosoma cruzi [11] was determined as 63%. For the same molecule, the selectivity ratio in series [9] stood at 8.6.
On to `O=C(CCN1CCN(c2ccc(C(F)(F)F)cc2)CC1)c1ccc(O)cc1`, for which the IC50 with Vero stood at 107 µM; in the series with Trypanosoma cruzi [3], 6.2 µM. In addition, the result in the series on Trypanosoma cruzi [1], in the series with Trypanosoma cruzi [10] and in the series with Trypanosoma cruzi [12] was Active. The Activity entry in [2] was “<= 20%”; in series [4] it was > 10%; in the series on Trypanosoma cruzi [5], 13%; with Trypanosoma cruzi [6], 30%; with Trypanosoma cruzi [7], 13%; with Trypanosoma cruzi [8] it was 13%. Further, the Activity in the series on Trypanosoma cruzi [11] was determined as 50%. For the same molecule, the selectivity ratio in [9] was 8.5.
`O=C(Cn1ccnc1[N+](=O)[O-])NCc1ccccc1` [BENZNIDAZOLE]: the IC50 with Vero was > 200 µM; in the series on Trypanosoma cruzi [3], 3 µM. For the same molecule, the result in the series on Trypanosoma cruzi [1], with Trypanosoma cruzi [10] and with Trypanosoma cruzi [12] was Active. In addition, the Activity entry in series [2] was “<= 10%”; in [4], > 10%; with Trypanosoma cruzi [5] it was 25%; in the series on Trypanosoma cruzi [6], 40%; in the series on Trypanosoma cruzi [7], 25%; in the series with Trypanosoma cruzi [8], 25%. In addition, the Activity in the series with Trypanosoma cruzi [11] was found to be 38%. In [9], the selectivity ratio is > 13.1.

The record behind these values is ChEMBL document CHEMBL4402517, “Rational modification of Mannich base-type derivatives as novel antichagasic compounds: Synthesis, in vitro and in vivo evaluation” (Bioorg Med Chem, 2019).
